Shown is part of a subset that was picked to be rich in hits.
Insulin prom act = TRM-6 insulin promoter activation | activation, % at 2 µM | TRM-6 cells (human fetal islet line), insulin promoter eGFP reporter, imaging; plate-scaled: unstimulated 0, stimulated control 100 | 130,000 tested, 0.81% active;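 active = activation at 2 µM above a set limit, confirmed on inspection of the cell images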;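 also: share of cells whose green reporter signal exceeds an intensity cutoff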
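Material: TRM-6 insulin promoter–eGFP reporter cells. Buffer or medium: Low-glucose (5.5 mM) medium with tamoxifen. Probe or stimulus: tamoxifen at 0.75 µM added at seeding for reporter induction. Times: tamoxifen pre-incubation 15 h overnight, then compound exposure 48 h at 37 °C. Detection: high-content imaging of fixed cells with Hoechst nuclear stain.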
* hit, by the source's call.

SMILES | Insulin prom act
CC(C)CNC(=O)CO/N=C/c1ccccc1Cl | 108
CCOC(=O)c1sc2nc(C)[nH]c(=S)c2c1C | -79
CN(C)CCCOC(=O)c1ccccc1 | 327
CCOC(=O)COc1ccc(S(=O)(=O)Nc2ccc3c(c2)OCCO3)cc1 | 460*
COC(=O)C1CN(S(=O)(=O)c2ccccc2)CCN1S(=O)(=O)c1ccccc1 (stereo unspecified) | 8
CCN(CC)CCCN1C(=O)C(=O)/C(=C(/O)c2ccc(C)cc2)C1c1ccccn1 (stereo unspecified) | 0
CC(C)N(C)C1CCN(C(=O)Nc2ccc(Cl)c(Cl)c2)CC1 | 0
Cc1cc(C)n(CC(O)CN2c3ccccc3Sc3ccccc32)n1 (stereo unspecified) | 209*
S=c1[nH]nc(Cc2sc(-c3ccccc3)nc2-c2ccccc2)o1 | -10
Cc1nc2ccccn2c1C(=O)NNS(=O)(=O)c1ccc(C(C)(C)C)cc1 | 5
CCOC(=O)c1c(Cc2ccccc2)c[nH]c1C | 6
O=C(CNC(=O)c1ccccc1Cl)N/N=C/C=C/c1ccccc1 | 7
CCOC(=O)CC1(C)OCC(C[N+]2(C)CCCCC2)O1 (stereo unspecified) | 7
CC(C)C(NS(=O)(=O)c1cccs1)C(=O)NCCN1CCN(c2ccccc2)CC1 (stereo unspecified) | -6
Cc1ccc(S(=O)(=O)N2CCN(C(=O)CN3CCCCC3)C2C(C)C)cc1 (stereo unspecified) | 6
COC(=O)c1ccc(-c2ccco2)n1Cc1nc(-c2ccc(OC)c(OC)c2)oc1C | 0
O=C(NCc1cccs1)C1CCN(S(=O)(=O)c2cccc3nsnc23)CC1 | -8
CC1CCN(C(=O)c2ccc(S(=O)(=O)Cc3ccccc3F)c([N+](=O)[O-])c2)CC1 | 5
CSc1nsc(NC(=O)Cc2ccccc2)n1 | 103*

Source: PubChem BioAssay
